Measured values from PubChem BioAssay AID624467 (The Scripps Research Institute Molecular Screening Center, 2012).
The whole screen tested about 360,000 compounds, of which about 3,600 (1%) were called active. Many of the other results were omitted from the sample, so actives are more common in it than they were. A number with no mark means an inactive call.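 The calls were made as follows: active = activation above the mean activation of all test compounds in the run plus 3 SD (cut at about 38% in these data); inactive = the rest.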

These molecules were tested against Trace amine-associated receptor 1 (Homo sapiens) (UniProt Q96RJ0) (assay: human TAAR1 agonists, primary screen, Fluo-8 calcium fluorescence, CHO RD-HGA16 cells (AID 624467)). Details: CHO RD-HGA16 TAAR1, Fluo-8 calcium fluorescence; at 3 µM; hits give high values; vehicle wells 0%, saturating PEA agonist 100%.
Outline: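 System: CHO-derived RD-HGA16 cells with stable Gα16 and human TAAR1 / Times: 17-24 h plating, Fluo-8 75 min 37 °C, 30 min RT / Technique: calcium-sensitive Fluo-8 signal, excitation 470-495, emission 515-575 nm / Measure: % activation relative to PEA EC100 response / Benchmarks: DMSO and PEA EC100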

Sequence of Trace amine-associated receptor 1 (Homo sapiens) (Q96RJ0 whole entry, looked up): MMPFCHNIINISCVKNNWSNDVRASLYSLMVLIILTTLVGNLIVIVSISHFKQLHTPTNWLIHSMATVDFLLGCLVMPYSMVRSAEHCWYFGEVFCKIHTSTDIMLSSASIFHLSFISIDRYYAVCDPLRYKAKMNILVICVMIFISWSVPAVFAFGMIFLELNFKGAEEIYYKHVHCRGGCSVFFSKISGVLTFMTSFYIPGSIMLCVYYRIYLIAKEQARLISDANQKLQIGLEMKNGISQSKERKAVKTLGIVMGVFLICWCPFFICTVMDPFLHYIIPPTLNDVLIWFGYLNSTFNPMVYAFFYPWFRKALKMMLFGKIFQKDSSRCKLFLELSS

SMILES	activation
CN(C(=O)CN1C(=O)NC(C)(CCc2ccccc2)C1=O)c1ccccc1 (stereo not drawn)	1.03%
COc1cc(OC)c(NC(=O)C2CCCN2C(=O)OCc2ccccc2)cc1Cl (stereo not drawn)	1.2%
NC(N)=Nc1nc2ccc(Br)cc2c(=O)[nH]1	10.5%
COc1cc(S(=O)(=O)N2CCN=C2c2ccccc2)ccc1Cl	-0.47%
Cc1occc1C(=O)N/N=C/c1ccc(-c2cccc([N+](=O)[O-])c2)o1	4.69%
COc1ccc(CCNC(=O)COC(=O)c2cc(=O)c3ccccc3o2)cc1	17.5%
COc1ccccc1Cc1c(-c2ccc(Cl)cc2)nc2ccc(Cl)cn12	-1.69%
CCOc1ccc(NC(=O)N2CC=C(n3c(=O)[nH]c4ccccc43)CC2)cc1	15.9%
O=S(=O)(Cc1ccc(Cl)cc1Cl)c1ccc(Cl)cc1	6.28%
O=C1C=C(c2ccc(Cl)cc2)C(=O)N1Nc1ccccc1	58.9% (active)
COc1cccc(CNC(=O)[C@H]2CCCN2C(=O)[C@H]2CCCN2C(=O)C2CCCCC2)c1	2.02%
CN1C(=O)CN2CCc3ccccc3C2c2cc(Cl)ccc21 (stereo not drawn)	3.95%
Cc1cc(=O)oc2c(C)c(OCC(=O)NCCN3CCOCC3)ccc12	43.2% (active)
CCC(Sc1nncn1C)C(=O)Nc1nnc(-c2ccc(Cl)cc2)s1 (stereo not drawn)	0.73%
O=C1C2(c3ccccc3)CN(CCCO)CC1(c1ccccc1)CN(CCCO)C2	2.41%
COc1cccc(CNC(=O)c2nnn(CC(=O)Nc3cc(C)ccc3C)c2N)c1	2.69%
O=[N+]([O-])c1cc(Cl)cc(/C=N/NC(=S)Nc2cc(S(=O)(=O)N3CCOCC3)ccc2Cl)c1O	0.47%
CC(Oc1ccc2ccccc2c1)C(=O)NNC(=S)NC(=O)c1ccco1 (stereo not drawn)	98.9% (active)
CC1CCCN(c2ccc(C(=O)NCCc3ccccc3)cn2)C1 (stereo not drawn)	41.2% (active)
CC(=O)C(CC(=O)N1CCCC1)C(=O)Nc1ccc(Cl)cc1 (stereo not drawn)	7.47%
CCCOc1ccc(-c2c(C(=O)N/N=C/c3ccco3)nnn2-c2nonc2N)cc1	74.1% (active)
Cc1nn(C)cc1N1C(=O)c2cccc3c(N)ccc(c23)C1=O	83.9% (active)

SMILES	activation
CCc1ccc(C2=CC(=O)CC(C)(C)C2=O)cc1	-1.42%
COc1cc(OC)cc(C(=O)NCC(=O)OCC(=O)NC(C)CCc2ccccc2)c1 (stereo not drawn)	4.34%
Cc1cc(=O)oc2c(C)c(OCC(=O)NCCc3ccc(S(N)(=O)=O)cc3)ccc12	0.73%
COCCCNC(=S)NC(=O)c1ccc([N+](=O)[O-])cc1	0.22%
Oc1ccccc1CNc1ncc(Br)cc1Br	4.29%
c1ccc2c(c1)OCC(CNc1ncnc3nc[nH]c13)O2 (stereo not drawn)	225% (active)
CC1CCCN(c2cccc3c2S(=O)(=O)N(Cc2ccc(F)cc2)[C@@H](C)[C@H](c2ccccc2)O3)C1 (stereo partly drawn)	0.84%
S=C(Nc1ccc(Br)cc1)NC1CCN(Cc2ccccc2)CC1	63% (active)
CCN1C(=O)N[C@@H]2C[C@H](C(=O)N3CCCC3)[C@H](C)[C@H](c3ccccc3)C[C@@H]21	0.86%
O=[N+]([O-])c1ccccc1N/N=C1\CCc2ccccc21	-0.37%
O=C(COc1ccc(F)cc1Br)NCC1COc2ccccc2O1 (stereo not drawn)	-1.29%
CC(=O)Nc1ccccc1Sc1ccc2c3c(cccc13)C(=O)N(c1ccc(C)cc1)C2=O	47.3% (active)
CN1CCCc2nc(-c3ccccc3)ccc21	1.31%
C=CCOC(=O)C1=C[C@H](c2ccc(Br)cc2)C[C@H](OCCCCO)O1	8.86%
CCn1nnc(NC(=O)c2cc(Cl)c(OC)c(Cl)c2)n1	5.93%
COC(=O)c1c(-c2ccc(OC)cc2)c2c(c3c4ccccc4n(S(=O)(=O)c4ccc(C)cc4)c13)C(=O)N(C)C2	-0.97%
CCOC(=O)N1CCN(C(=O)C[C@H]2C[C@@]3(C(=O)OC)C(=C[C@H](C4CCCC4)O[C@@H]3C)N(Cc3ccccc3)C2=O)CC1	-1.14%
O=C(C[C@@H]1C/C=C\CCC(=O)OC[C@@H]2CCCN2C1=O)NCCO	13.4%
COc1ccccc1CNC(=O)c1ccc(CS(=O)(=O)c2ccccc2)o1	11.9%
CC1CCN(C(=O)c2cccc(S(=O)(=O)N3CCCc4ccccc43)c2)CC1	2.06%
COc1ccc(C(CNC(=O)c2cccc(S(=O)(=O)Nc3ccc(Br)cc3)c2)N(C)C)cc1 (stereo not drawn)	40.2% (active)
O=C1N[C@@H](c2ccccc2)COC(=O)[C@H](Cc2ccc(F)cc2)C/C=C\C[C@@H]1CC(=O)N(CCO)Cc1ccccc1	18.8%

SMILES	activation
COC(=O)[C@]12C[C@H](CC(=O)NCCCCc3ccccc3)C(=O)N(Cc3ccc4c(c3)OCO4)C1=C[C@H](C(C)(C)C)O[C@@H]2C	5.91%
OC(c1ccccc1)(c1ccccc1)C1CCN(CCCOc2ccc(-c3ccsc3)cc2)CC1	35.3%
CN(C)S(=O)(=O)c1cc(C(=O)Nc2ccn(C)n2)c(Cl)cc1Cl	2.93%
CCOc1ccc(OCCSc2nc3ccccc3n2CC(=O)O)cc1	3.64%
COC(=O)[C@H](CCSC)NC(=O)Nc1ccc(OC)cc1	-1.88%
Cc1ccc(-c2nnc(SCC(=O)N/N=C/c3cccs3)n2-c2ccc(C)cc2)cc1	2.56%
COc1ccccc1Cc1c(-c2ccc(F)cc2)nc2ccc(C)cn12	0.01%
Fc1ccccc1CNC(=S)Nc1ccc(Cl)cc1	5.04%
CC(C)(C)C(c1nc2ccccc2[nH]1)n1c(Cc2csc3ccccc23)nc2ccccc21 (stereo not drawn)	0.77%
C=CCNC(=O)c1sc(SC)cc1-c1ccc(Cl)cc1	4.3%
CCCCN1C(=O)C(CC(=O)NC(c2ccccc2)c2ccccc2)CC(C(=O)N2CCOCC2)=C1C (stereo not drawn)	0.19%
COc1ccccc1OC(C)C(=O)Nc1ccc(S(=O)(=O)Nc2nccs2)cc1 (stereo not drawn)	3.3%
Cc1ccccc1S(=O)(=O)Cc1ccc(C(=O)NCCN2CCCCC2C)o1 (stereo not drawn)	8.73%
O=C(Nc1ccc(Cl)cc1)N1CCc2[nH]c3ccccc3c2C1	50.1% (active)
CCCCCCn1c(CN2CCCC(C)C2)nc2c1c(=O)n(C)c(=O)n2C (stereo not drawn)	0.08%
N#Cc1ccc(-c2nc3cc(C#N)c(C#N)cc3nc2-c2ccccc2)cc1C#N	2.52%
O=C(COC(=O)Cc1c[nH]c2ccccc12)NCCc1ccccc1	8.93%
O=C1CC(Sc2ncn[nH]2)C(=O)N1c1ccccc1 (stereo not drawn)	4.92%
O=C(COC(=O)Cc1ccccc1F)NCCc1ccccc1	47.4% (active)
Brc1ccc(COCCc2cn(Cc3ccccc3)c3ccccc23)cc1	0.28%
O=C(NCCOc1ccccc1F)Nc1ccc(Br)cc1	12%
O=C(Nc1nnc([C@H]2C[C@H](O)[C@@H](CO)O2)s1)c1cccc(Cl)c1	2.33%

SMILES	activation
COc1ccc(NC(=O)C2C3CCC(O3)C2C(=O)O)cc1OC (stereo not drawn)	2.71%
O=C(c1noc2c1CCCC2)N1CCc2ccccc2C1	54.6% (active)
NC(N)=N/N=C/c1ccc(OCc2ccc(Cl)cc2Cl)cc1	84.3% (active)
CCOC(=O)N(C)c1c(CC)nc2c(OCc3ccccc3C(=O)OC)cccn12	0.97%
COCCNC(=O)C1CCN(C(=O)C2CC(=O)N(c3ccc(C)cc3)C2)CC1 (stereo not drawn)	-0.76%
Cc1ccc(Cl)cc1N1CCN(C(=O)c2cccc3c(=O)c(C)c(-c4ccccc4)oc23)CC1	78% (active)
CNC(=O)CSc1nnc(CCc2ccccc2)n1-c1ccccc1	5.04%
COc1cccc(N(CC(=O)N2CCc3ccccc3C2)S(C)(=O)=O)c1	47.3% (active)
CCCCC(=O)NNC(=S)NC(=O)C(c1ccccc1)c1ccccc1	137% (active)
Cc1ccc(NC(=O)N2c3ccccc3SC2c2ccco2)c(C)c1 (stereo not drawn)	1.34%
Cc1ccc(C(=O)CCC(=O)N(C)CC(=O)Nc2c(Cl)cccc2Cl)cc1	-0.39%
S=C(NN=C1CCN(Cc2ccccc2)CC1)NC1CCCCC1	1.76%
O=C(NCc1ccccc1)[C@@H]1CCCN1C(=O)[C@H]1CCCN1C(=O)c1cccc(Cl)c1	-0.12%
COc1cc(OC)c(N2CC(C(=O)Nc3cc(Cl)ccc3N3CCOCC3)CC2=O)cc1Cl (stereo not drawn)	9.38%
COc1ccccc1N(CC(=O)NC1CCCC1)C(=O)C1(C)CC(=O)N=C2C=CC(C)=CN21 (stereo not drawn)	2.01%
CC1CCN(C(=O)CCNC(=O)c2ccccc2)CC1	1.29%
C/C(CC(=O)Nc1cccc(C(F)(F)F)c1)=N\NC(=O)C(=O)NCC(C)C	4.66%
CCC(c1nnnn1C1CCCC1)N(Cc1cccs1)Cc1cc2cccc(C)c2[nH]c1=O (stereo not drawn)	2.02%
Cc1c(C(=O)NCc2ccccc2)cnn1-c1ccccc1	2.79%
COC(=O)Cc1nnn2c1[C@H](C)[C@@H](OC)c1cc(Br)ccc1-2	0.26%
CCCN1C(=O)c2[nH]nc(-c3ccccc3)c2C1c1ccccc1 (stereo not drawn)	2.41%
CCOc1ncccc1C(=O)OCC(=O)c1c[nH]c2ccccc12	14.1%
